According to ChEMBL document CHEMBL2177000, “Pharmacokinetic optimization of class-selective histone deacetylase inhibitors and identification of associated candidate predictive biomarkers of hepatocellular carcinoma tumor response” (J Med Chem, 2012):

Columns and labels:
[1] = biological target: Histone deacetylase (Homo sapiens) (UniProt Q13547+O15379+Q9UBN7+Q92769+Q9UQL6+Q8WUI4+Q9BY41+Q96DB2+P56524+Q9UKV0+Q969S8); experiment: Inhibition of Class 1 histone deacetylase in human HeLa cells assessed as induction in p21 protein expression at 3 uM incubated for 16 hrs by luciferase reporter gene assay relative to HDAC inhibitor entinostat; assay type: cell-based; design: scale not given: the % may be the effect or the level left
[2] = Clearance in mouse liver microsomes at 1 uM incubated for 10 mins by LC-MS/MS method; assay type: ADME, Microsome
Summary of the method: (§1)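 Liver microsomes (human or mouse, 0.5 mg/mL) in 100 mM potassium phosphate pH 7.4 with 1 μM compound, prewarmed 10 min at 37 °C, started with NADPH (10 mM); stopped at 0, 3, 6, 9, 15, 30 min with ice-cold methanol containing tolbutamide internal standard; LC-MS/MS. Hepatic clearance (mL/min/kg) calculated from intrinsic clearance.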

[3] = Clearance in human liver microsomes at 1 uM incubated for 10 mins by LC-MS/MS method; assay type: ADME, Microsome; summary of the method: as §1

Row | Activity [1] [%] | CLhep predicted at 1 µM [2] [mL/min/kg] | CLhep predicted at 1 µM [3] [mL/min/kg] | Compound
1 | 200 | 43 | 15 | CN1C[C@H](C(=O)Nc2ccc(F)c(Br)c2)[C@@H](c2ccc(/C=C/C(=O)Nc3ccccc3N)cc2)C1 (racemic)
2 | 160 | 36 | 14 | CN1C[C@H](C(=O)Nc2ccc(Cl)c(Cl)c2)[C@@H](c2ccc(/C=C/C(=O)Nc3ccccc3N)cc2)C1 (racemic)
3 | 210 | 65 | 15 | Cc1cc(NC(=O)[C@H]2CN(C)C[C@@H]2c2ccc(/C=C/C(=O)Nc3ccccc3N)cc2)ccc1Cl (racemic)
4 | 180 | 27 | 12 | CN1C[C@H](C(=O)Nc2ccc(F)cc2F)[C@@H](c2ccc(/C=C/C(=O)Nc3ccccc3N)cc2)C1 (racemic)
5 | 200 | 43 | 11 | CN1C[C@H](C(=O)Nc2ccc(Cl)cc2F)[C@@H](c2ccc(/C=C/C(=O)Nc3ccccc3N)cc2)C1 (racemic)
6 | 130 | 57 | 8 | Cc1ccc(NC(=O)[C@H]2CN(C)C[C@@H]2c2ccc(/C=C/C(=O)Nc3ccccc3N)cc2)cn1 (racemic)
7 | 150 | 31 | 13 | CN1C[C@H](C(=O)Nc2ccc(Cl)cn2)[C@@H](c2ccc(/C=C/C(=O)Nc3ccccc3N)cc2)C1 (racemic)
8 | 270 | 67 | 7 | CN1C[C@H](C(=O)Nc2ccccc2)[C@@H](c2ccc(/C=C/C(=O)Nc3ccccc3N)cc2)C1 (racemic)
9 | 260 | 62 | 15 | Cc1ccc(NC(=O)[C@H]2CN(C)C[C@@H]2c2ccc(/C=C/C(=O)Nc3ccccc3N)cc2)cc1 (racemic)
10 | 170 | 54 | 14 | COc1ccc(NC(=O)[C@H]2CN(C)C[C@@H]2c2ccc(/C=C/C(=O)Nc3ccccc3N)cc2)cc1 (racemic)
11 | 40 | 16 | 3 | CN1C[C@H](C(=O)Nc2ccc(Br)cc2)[C@@H](c2ccc(/C=C/C(=O)Nc3ccccc3N)cc2)C1 (racemic)
12 | 190 | 56 | 6 | CN1C[C@H](C(=O)Nc2cccc(F)c2)[C@@H](c2ccc(/C=C/C(=O)Nc3ccccc3N)cc2)C1 (racemic)
13 | 230 | 58 | 7 | CN1C[C@H](C(=O)Nc2cccc(Cl)c2)[C@@H](c2ccc(/C=C/C(=O)Nc3ccccc3N)cc2)C1 (racemic)
14 | 350 | 74 | 14 | Cc1cccc(NC(=O)[C@H]2CN(C)C[C@@H]2c2ccc(/C=C/C(=O)Nc3ccccc3N)cc2)c1 (racemic)
15 | 170 | 65 | 14 | COc1cccc(NC(=O)[C@H]2CN(C)C[C@@H]2c2ccc(/C=C/C(=O)Nc3ccccc3N)cc2)c1 (racemic)
16 | 170 | 67 | 10 | CN1C[C@H](C(=O)Nc2ccccc2F)[C@@H](c2ccc(/C=C/C(=O)Nc3ccccc3N)cc2)C1 (racemic)
17 | 180 | 34 | 15 | CN1C[C@H](C(=O)Nc2ccc(F)c(Cl)c2)[C@@H](c2ccc(/C=C/C(=O)Nc3ccccc3N)cc2)C1 (racemic)
18 | 200 | 62 | 15 | Cc1cc(NC(=O)[C@H]2CN(C)C[C@@H]2c2ccc(/C=C/C(=O)Nc3ccccc3N)cc2)ccc1F (racemic)
19 | 240 |  |  | CN1C[C@H](C(=O)Nc2ccc(Cl)cc2)[C@@H](c2ccc(/C=C/C(=O)Nc3ccccc3N)cc2)C1 (racemic)
20 | 50 |  |  | CN1C[C@H](C(=O)Nc2ccncc2)[C@@H](c2ccc(/C=C/C(=O)Nc3ccccc3N)cc2)C1 (racemic)

Further lines, the compound ahead of its results:

Row | Compound | Activity [1] [%] | CLhep predicted at 1 µM [2] [mL/min/kg] | CLhep predicted at 1 µM [3] [mL/min/kg]
21 | Nc1ccccc1NC(=O)/C=C/c1ccc([C@H]2CN(Cc3ccccc3)C[C@@H]2C(=O)Nc2ccc(Cl)cc2)cc1 (racemic) | 70 | 81 | 3
22 | CN1C[C@H](C(=O)Nc2ccc(Cl)cc2)[C@@H](c2ccc(/C=C/C(=O)Nc3ccccc3N)nc2)C1 (racemic) | > 300 | 38 | 12
23 | CN1C[C@H](C(=O)Nc2ccc(Cl)cc2)[C@@H](c2cnc(/C=C/C(=O)Nc3ccccc3N)cn2)C1 (racemic) | > 300 | 25 | 11
24 | CN1C[C@H](C(=O)Nc2cccnc2)[C@@H](c2ccc(/C=C/C(=O)Nc3ccccc3N)cc2)C1 (racemic) | 80 | 41 | 10
25 | CN1C[C@H](C(=O)Nc2ccccn2)[C@@H](c2ccc(/C=C/C(=O)Nc3ccccc3N)cc2)C1 (racemic) | 140 | 40 | 8
26 | CC(C)NC(=O)[C@H]1CN(C)C[C@@H]1c1ccc(/C=C/C(=O)Nc2ccccc2N)cc1 (racemic) | 70 | 12 | 8
27 | CN1C[C@H](C(=O)NC2CC2)[C@@H](c2ccc(/C=C/C(=O)Nc3ccccc3N)cc2)C1 (racemic) | 80 | 7 | 10
28 | CN1C[C@H](C(=O)NC2CCCC2)[C@@H](c2ccc(/C=C/C(=O)Nc3ccccc3N)cc2)C1 (racemic) | 180 | 61 | 9
29 | CN1C[C@H](C(=O)N2CCCCC2)[C@@H](c2ccc(/C=C/C(=O)Nc3ccccc3N)cc2)C1 (racemic) | 10 | 42 | 9
30 | CCN1C[C@H](C(=O)Nc2ccc(Cl)cc2)[C@@H](c2ccc(/C=C/C(=O)Nc3ccccc3N)cc2)C1 (racemic) | 170 | 35 | 12
31 | Nc1ccccc1NC(=O)/C=C/c1ccc([C@H]2CN(C3COC3)C[C@@H]2C(=O)Nc2ccc(Cl)cc2)cc1 (racemic) | 90 | 42 | 13
32 | Nc1ccccc1NC(=O)/C=C/c1ccc([C@H]2CN(CCF)C[C@@H]2C(=O)Nc2ccc(Cl)cc2)cc1 (racemic) | 180 | 51 | 17
33 | Nc1ccccc1NC(=O)/C=C/c1ccc([C@H]2CN(CC(F)F)C[C@@H]2C(=O)Nc2ccc(Cl)cc2)cc1 (racemic) | 90 | 49 | 16
34 | Nc1ccccc1NC(=O)/C=C/c1ccc([C@H]2CN(CC(F)(F)F)C[C@@H]2C(=O)Nc2ccc(Cl)cc2)cc1 (racemic) | 100 | 35 | 15
35 | COCCN1C[C@H](C(=O)Nc2ccc(Cl)cc2)[C@@H](c2ccc(/C=C/C(=O)Nc3ccccc3N)cc2)C1 (racemic) | 250 | 72 | 6
36 | N#CCN1C[C@H](C(=O)Nc2ccc(Cl)cc2)[C@@H](c2ccc(/C=C/C(=O)Nc3ccccc3N)cc2)C1 (racemic) | 190 | 51 | 17
37 | CCNC(=O)N1C[C@H](C(=O)Nc2ccc(Cl)cc2)[C@@H](c2ccc(/C=C/C(=O)Nc3ccccc3N)cc2)C1 (racemic) | 40 | 25 | 9
38 | CCN(CC)C(=O)N1C[C@H](C(=O)Nc2ccc(Cl)cc2)[C@@H](c2ccc(/C=C/C(=O)Nc3ccccc3N)cc2)C1 (racemic) | 90 | 83 | 19
39 | Nc1ccccc1NC(=O)/C=C/c1ccc([C@H]2CN(c3ncccn3)C[C@@H]2C(=O)Nc2ccc(Cl)cc2)cc1 (racemic) | 120 | 44 | 11
40 | CN1C[C@H](C(=O)Nc2ccc(C#N)cc2)[C@@H](c2ccc(/C=C/C(=O)Nc3ccccc3N)cc2)C1 (racemic) | 80 | 35 | 1
41 | CC(C)c1ccc(NC(=O)[C@H]2CN(C)C[C@@H]2c2ccc(/C=C/C(=O)Nc3ccccc3N)cc2)cc1 (racemic) | 70 | 54 | 10
42 | CN1C[C@H](C(=O)Nc2ccc(C3CC3)cc2)[C@@H](c2ccc(/C=C/C(=O)Nc3ccccc3N)cc2)C1 (racemic) | 60 | 60 | 12
43 | CN1C[C@H](C(=O)Nc2ccc(C(F)(F)F)cc2)[C@@H](c2ccc(/C=C/C(=O)Nc3ccccc3N)cc2)C1 (racemic) | 10 | 23 | 6
